Rows were chosen to be rich in hits. Some 4% of all compounds tested hit in one or more screens of this group.
Cl transport mod: modulates chloride dependent transport by human KCC2; Q9H2X9; KCC2 cells, thallium flux FluoZin-2 fluorescence; B-score of Tl+ flux slope (higher = more flux/activation; lower = inhibition) at 10 µM; 190,000 compounds, 2.2% hits; AID 1456;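 active = thallium flux slope and its plate-corrected score both differing from the plate sample mean at a set confidence after two filtering rounds, in either direction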;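 also: slope of fluorescence scaled to starting intensity during 10 to 20 s after thallium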
Target sequence (Q9H2X9 whole entry, looked up): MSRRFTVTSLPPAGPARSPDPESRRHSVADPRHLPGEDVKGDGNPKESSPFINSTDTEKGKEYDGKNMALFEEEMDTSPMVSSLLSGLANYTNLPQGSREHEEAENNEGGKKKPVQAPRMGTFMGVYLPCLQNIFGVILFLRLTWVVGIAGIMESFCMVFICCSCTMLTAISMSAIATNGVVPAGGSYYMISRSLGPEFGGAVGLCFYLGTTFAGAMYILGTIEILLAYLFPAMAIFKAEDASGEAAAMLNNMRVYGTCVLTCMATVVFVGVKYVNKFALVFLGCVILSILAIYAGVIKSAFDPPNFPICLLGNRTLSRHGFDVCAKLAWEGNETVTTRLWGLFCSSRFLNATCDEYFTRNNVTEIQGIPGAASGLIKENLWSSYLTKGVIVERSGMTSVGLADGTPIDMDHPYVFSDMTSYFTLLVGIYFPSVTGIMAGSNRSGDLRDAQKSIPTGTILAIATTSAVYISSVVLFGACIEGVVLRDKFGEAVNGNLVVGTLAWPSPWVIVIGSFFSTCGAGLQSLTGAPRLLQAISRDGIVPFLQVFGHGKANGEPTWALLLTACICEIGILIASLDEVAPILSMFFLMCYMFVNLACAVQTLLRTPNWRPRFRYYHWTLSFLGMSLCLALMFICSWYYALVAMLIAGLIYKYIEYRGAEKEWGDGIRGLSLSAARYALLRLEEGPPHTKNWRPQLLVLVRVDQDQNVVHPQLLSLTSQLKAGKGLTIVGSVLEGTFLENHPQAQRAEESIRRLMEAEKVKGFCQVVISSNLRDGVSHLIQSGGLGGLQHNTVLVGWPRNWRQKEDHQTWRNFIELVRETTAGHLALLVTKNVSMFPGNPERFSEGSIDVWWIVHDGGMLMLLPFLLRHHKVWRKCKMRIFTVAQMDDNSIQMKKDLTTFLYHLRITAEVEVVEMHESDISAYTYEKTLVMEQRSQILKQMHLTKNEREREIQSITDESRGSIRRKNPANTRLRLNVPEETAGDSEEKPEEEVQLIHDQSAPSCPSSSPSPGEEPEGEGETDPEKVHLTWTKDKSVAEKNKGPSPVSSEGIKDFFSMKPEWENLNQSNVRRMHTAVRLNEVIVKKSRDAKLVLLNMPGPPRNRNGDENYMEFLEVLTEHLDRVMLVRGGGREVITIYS
Pf gametocyte: inhibitors of late stage P. falciparum gametocyte viability. inhibition, % at 10.9 µM. P. falciparum stage V gametocytes, ATP luminescence, 24 h. AID 743093. 150,000 compounds, 0.065% hits;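 active = inhibition above the mean plus 3 SD of compounds within the control limits, set per campaign, cut at about 38% in these data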
MT stabilize HCS: stabilizes microtubules in HeLa cells; HeLa tubulin immunostaining HCS, 24 h; share of cells brighter than vehicle mean+2SD; % tubulin-high responders, % at 10 µM; 200,000 compounds, 0.83% hits; AID 2205;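 active = plate Z-score above 3 for both tubulin-high and condensed-nucleus cell shares, with cell loss under 80%, at 10 µM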;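 also: anti alpha tubulin signal scored within the nucleus-defined area of each cell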
b-catenin transl: beta-catenin nuclear translocation modulation; 190,000 compounds, 0.3% hits; HeLa beta-catenin nuclear translocation, immunofluorescence imaging; nuclear translocation activity, % at 5 µM;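 active = nuclear translocation activity above 50% at 5 µM, with a well cell count of 50 or more; inconclusive = wells under 50 cells across six images, flagged as toxic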;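 also: per-cell ratio of nuclear to cytoplasmic median beta-catenin stain intensity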
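Technique: fluorescence imaging of beta-catenin antibody stain plus DAPI / Material: human HeLa cell line / Incubation: compound treatment 24 h, 37°C, 5% CO2 / Read-out basis: % activation of per-cell nuclear versus cytoplasmic median beta-catenin signal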
WT yeast gro inh: growth inhibition of WT yeast, mitochondrial fusion screen; mitochondrial fusion phenotypic screen, WT strain; inhibition, % at 10 µM; 190,000 compounds, 2.1% hits; AID 1362; in the data active = inhibition above about 58%; tested in S. cerevisiae
KCC2 secondary: confirmation of human KCC2 transport modulators; shares compounds with Cl transport mod; HEK293-KCC2, thallium flux, FluoZin2 fluorescence; stronger effect = higher value; normalised thallium flux (F/F0 slope) at 10 µM; 3,700 compounds, 15% hits; AID 1713;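 active = thallium flux slope above the same plate's solvent-only control mean plus 3 SD; inconclusive = the two replicate wells disagree; inactive = no significant difference from solvent-only control wells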
KCC2 bumet counter: bumetanide-insensitive thallium flux in KCC2 cells with ouabain, counter-screen | 3,700 compounds, 49% hits | HEK293-KCC2 + bumetanide/ouabain, thallium flux FluoZin2; stronger effect = higher value | shares compounds with Cl transport mod | normalized thallium flux at 10 µM;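 active = thallium entry rate above the same plate's blocked-transporter control wells by more than 3 SD; inconclusive = the two repeat wells disagree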;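 also: raw slope of fluorescence over initial fluorescence between 10 and 20 s after thallium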
KCC2 secondary2: KCC2 (human) modulation, second secondary assay; shares compounds with Cl transport mod; HEK293-KCC2, thallium flux FluoZin2 fluorescence; actives lie on both sides; F/F0 rise rate, 10–20 s post-thallium; normalized thallium flux at 10 µM; 3,700 compounds, 23% hits; AID 1715;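 active = thallium flux slope more than 3 SD above or below the plate's solvent-only control mean, mostly below; inconclusive = the two repeat wells disagreed; inactive = no significant shift from solvent-only controls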
HEK293 Tl flux: acts in parental HEK cells, KCC2 counter-screen. shares compounds with Cl transport mod. HEK293 parental cells, thallium flux FluoZin2, ouabain; baseline-ratio fluorescence slope, 10–20 s after thallium. thallium flux rate (normalised fluorescence) at 10 µM. 3,700 compounds, 46% hits;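 active = thallium flux rate significantly above the same plate's solvent-only control wells, beyond their mean plus 3 SD; inconclusive = the two replicate wells gave conflicting results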
KCC2 ouabain: confirmation of human KCC2 modulators with ouabain | shares compounds with Cl transport mod | HEK293-KCC2, thallium flux FluoZin2 fluorescence; bidirectional: low = inhibitor, high = activator | raw Tl+ flux slope (below DMSO = inhibition, above = activation) at 10 µM | 3,700 compounds, 48% hits;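 active = thallium flux slope beyond 3 SD from same-plate DMSO control mean in most replicates, usually higher, sometimes lower; inconclusive = repeat tests gave conflicting results; inactive = no significant difference from controls in most replicates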;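 also: slope of initial-normalized fluorescence between seconds 10 and 20 after thallium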
HEK counter2: counter-screen for KCC2 modulators: effect in parental HEK293 cells; shares compounds with Cl transport mod; thallium flux slope at 10 µM; AID 1718; 3,700 compounds, 33% hits; thallium flux FluoZin-2 fluorescence slope;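 active = thallium flux slope above the same plate's solvent-control mean plus 3 SD in both duplicate wells; inconclusive = duplicate wells that disagreed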;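 also: run without ouabain in cells lacking the KCC2 cotransporter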
Of the large screens only hits and unclear results are named; the others gave an inactive call (follow-up assays come after a bar, where shown).

Cc1cccc(N2CCN(C(=O)CCS(=O)(=O)c3ccc(Br)cc3)CC2C)c1 (stereo not given)	none (no result: Pf gametocyte)
CC(=O)Cc1nsc(NC(=O)c2oc(-c3ccccc3Cl)cc2C)n1	none
C/C(=N\NC(=O)c1cc(C)nc2ccccc12)c1cccs1	none (no result: MT stabilize HCS, WT yeast gro inh)
COc1ccc2c(c1)C(=O)CCC2c1ccccc1 (stereo not given)	none (no result: Cl transport mod, MT stabilize HCS, b-catenin transl, WT yeast gro inh)
Cc1onc(-c2ccccc2Cl)c1C(=O)NC(=S)Nc1ccccc1F	Cl transport mod 54, WT yeast gro inh 70 | KCC2 secondary 0.015 | KCC2 bumet counter 0.099 | KCC2 secondary2 inactive | HEK293 Tl flux 0.044 | KCC2 ouabain 0.041 | HEK counter2 0.013
COc1ccc(-c2nc(Cn3c(SCc4ccccc4F)nc4ccncc43)c(C)o2)cc1	none (no result: Pf gametocyte, b-catenin transl)
O=C(NC(=S)N(CC1CCC1)CC1CCCO1)c1cccc([N+](=O)[O-])c1 (stereo not given)	Cl transport mod 98.6 | KCC2 secondary 0.0435 | KCC2 bumet counter 0.0895 | KCC2 secondary2 0.0447 | HEK293 Tl flux 0.0774 | KCC2 ouabain 0.0755 | HEK counter2 0.0315
Cc1nc(Nc2ccc(Cl)c(Cl)c2)sc1C(=O)Nc1ccccc1	none
Cc1nc(Nc2ccc(Cl)cc2Cl)sc1C(=O)Nc1ccccc1	Cl transport mod 3.65, WT yeast gro inh 71.0 | KCC2 secondary inactive | KCC2 bumet counter inactive | KCC2 secondary2 inactive | HEK293 Tl flux inactive | KCC2 ouabain inactive | HEK counter2 inactive
COc1cc(NC(=O)Cn2ncc(Cl)c(Cl)c2=O)c(C)cc1[N+](=O)[O-]	Cl transport mod -5.1 | KCC2 secondary inactive | KCC2 bumet counter inactive | KCC2 secondary2 inactive | HEK293 Tl flux 0.0059 | KCC2 ouabain 0.017 | HEK counter2 inactive
C[C@@]12C(=O)Nc3cc(Cl)ccc3C(=O)N1[C@H]1c3cc(Br)ccc3OC[C@@H]1[C@@H]2c1ccccc1	none (no result: Cl transport mod, MT stabilize HCS, b-catenin transl, WT yeast gro inh)
CCOC(=O)N1CCN(C(=S)NC(=O)c2cncc(Br)c2)CC1	none
Clc1cc(Cl)c(OCc2nc(-c3ccccn3)no2)cc1Cl	none (no result: b-catenin transl)
Cc1c(NC(=S)NC(=O)c2ccc(Br)o2)c(=O)n(-c2ccccc2)n1C	none (no result: Pf gametocyte)
CCOC(=O)c1sc2nc[nH]c(=O)c2c1C	Cl transport mod 5.8 (no result: Pf gametocyte, b-catenin transl) | KCC2 secondary inactive | KCC2 bumet counter inactive | KCC2 secondary2 inactive | HEK293 Tl flux inactive | KCC2 ouabain inactive | HEK counter2 inconclusive
Cn1cc(C(=O)N/N=C/C2=C(N3CCOCC3)C(=C\c3ccccc3)/CC2)ccc1=O	none (no result: Pf gametocyte)
CC1CCCCN1S(=O)(=O)c1ccc(C(=O)Nc2sccc2C(N)=O)cc1 (stereo not given)	Cl transport mod -3.9 (no result: Pf gametocyte) | KCC2 secondary inactive | KCC2 bumet counter inactive | KCC2 secondary2 inactive | HEK293 Tl flux inactive | KCC2 ouabain inactive | HEK counter2 inactive
COc1cc(/C=C2\SC(=O)NC2=O)ccc1Oc1ccc([N+](=O)[O-])cc1[N+](=O)[O-]	Cl transport mod -4.2 (no result: Pf gametocyte) | KCC2 secondary inactive | KCC2 bumet counter 0.01 | KCC2 secondary2 inactive | HEK293 Tl flux inactive | KCC2 ouabain inactive | HEK counter2 inactive
S=c1nc(-c2ccccc2)n(CCCN2CCOCC2)c2c1CCCC2	Cl transport mod 12 (no result: Pf gametocyte) | KCC2 secondary 0.018 | KCC2 bumet counter 0.024 | KCC2 secondary2 inactive | HEK293 Tl flux 0.026 | KCC2 ouabain 0.037 | HEK counter2 inconclusive
